In ChEMBL document CHEMBL4340532, “Design, synthesis, and biological evaluation of novel 2'-deoxy-2'-fluoro-2'-C-methyl 8-azanebularine derivatives as potent anti-HBV agents” (Bioorg Med Chem Lett, 2019):

Legend:
[1] = Cytotoxicity against human HepG2 cells supplemented with fresh medium containing compound every 3 days for 9 days measured post-last dose by MTT assay; assay type: cell-based
Outline: (§1)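 HepG2 cells were exposed to compound for 3 or 9 days and viability was read by MTT assay. CC50 is the concentration causing 50% cytotoxicity. Results are mean ± SD of three experiments.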

[2] = Cytotoxicity against human HepG2 cells after 3 days by MTT assay; assay type: cell-based; outline: as §1
[3] = test system: Hepatitis B virus; assay: Antiviral activity against Hepatitis B virus infected in human HepG2.2.15 cells assessed as inhibition of HBeAg secretion at 20 uM supplemented with fresh medium containing compound every 3 days for 6 days and measured on day 9 by ELISA relative to control; assay type: functional
Outline: (§2)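 HepG2.2.15 cells were exposed to compound for up to 9 days. The initial screen used 20 µM for 9 days, with lamivudine (20 µM) as positive control. Follow-up used 10, 20 or 40 µM sampled at days 3, 6 and 9. HBsAg and HBeAg were quantified in culture supernatant by ELISA and compared with a no-drug control. Results are mean ± SD of three experiments.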

[4] = test system: Hepatitis B virus; assay: Antiviral activity against Hepatitis B virus infected in human HepG2.2.15 cells assessed as inhibition of HBsAg secretion at 20 uM supplemented with fresh medium containing compound every 3 days for 6 days and measured on day 9 by ELISA relative to control; assay type: functional; outline: as §2
[5] = test system: Hepatitis B virus; assay: Antiviral activity against Hepatitis B virus infected in human HepG2.2.15 cells assessed as inhibition of intracellular HBV DNA replication at 20 uM measured on day 3 by FQ-PCR analysis relative to control; assay type: functional; conditions: HepG2.2.15, 72 h
Outline: (§3)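 HepG2.2.15 cultures were treated at 10, 20 or 40 µM for 3, 6 and 9 days. Both intracellular and extracellular HBV DNA levels were then determined and compared with untreated cells.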

[6] = test system: Hepatitis B virus; assay: Antiviral activity against Hepatitis B virus infected in human HepG2.2.15 cells assessed as inhibition of intracellular HBV DNA replication at 10 uM measured on day 3 by FQ-PCR analysis relative to control; assay type: functional; conditions: HepG2.2.15, 72 h; outline: as §3
[7] = test system: Hepatitis B virus; assay: Antiviral activity against Hepatitis B virus infected in human HepG2.2.15 cells assessed as inhibition of intracellular HBV DNA replication at 40 uM measured on day 3 by FQ-PCR analysis relative to control; assay type: functional; conditions: HepG2.2.15, 72 h; outline: as §3
[8] = test system: Hepatitis B virus; assay: (§4) Antiviral activity against Hepatitis B virus infected in human HepG2.2.15 cells assessed as inhibition of intracellular HBV DNA replication at 20 uM supplemented with fresh medium containing compound every 3 days for 6 days measured post-last dose by FQ-PCR analysis relative to control; assay type: functional; outline: as §3
[9] = test system: Hepatitis B virus; assay: (§5) Antiviral activity against Hepatitis B virus infected in human HepG2.2.15 cells assessed as inhibition of intracellular HBV DNA replication at 10 uM supplemented with fresh medium containing compound every 3 days for 6 days measured post-last dose by FQ-PCR analysis relative to control; assay type: functional; outline: as §3
[10] = test system: Hepatitis B virus; assay: (§6) Antiviral activity against Hepatitis B virus infected in human HepG2.2.15 cells assessed as inhibition of intracellular HBV DNA replication at 40 uM supplemented with fresh medium containing compound every 3 days for 6 days measured post-last dose by FQ-PCR analysis relative to control; assay type: functional
Outline: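 HepG2.2.15 cells exposed to 10, 20 or 40 µM for 3, 6 or 9 days; intracellular and extracellular HBV DNA levels measured.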

[11] = test system: Hepatitis B virus; assay: (§7) Antiviral activity against Hepatitis B virus infected in human HepG2.2.15 cells assessed as inhibition of intracellular HBV DNA replication at 20 uM supplemented with fresh medium containing compound every 3 days for 9 days measured post-last dose by FQ-PCR analysis relative to control; assay type: functional; outline: as §3
[12] = test system: Hepatitis B virus; assay: (§8) Antiviral activity against Hepatitis B virus infected in human HepG2.2.15 cells assessed as inhibition of intracellular HBV DNA replication at 10 uM supplemented with fresh medium containing compound every 3 days for 9 days measured post-last dose by FQ-PCR analysis relative to control; assay type: functional; outline: as §3
[13] = test system: Hepatitis B virus; assay: (§9) Antiviral activity against Hepatitis B virus infected in human HepG2.2.15 cells assessed as inhibition of intracellular HBV DNA replication at 40 uM supplemented with fresh medium containing compound every 3 days for 9 days measured post-last dose by FQ-PCR analysis relative to control; assay type: functional; outline: as §3
[14] = test system: Hepatitis B virus; assay: Antiviral activity against Hepatitis B virus infected in human HepG2.2.15 cells assessed as inhibition of extracellular HBV DNA replication at 20 uM measured on day 3 by FQ-PCR analysis relative to control; assay type: functional; conditions: HepG2.2.15, 72 h; outline: as §3
[15] = test system: Hepatitis B virus; assay: Antiviral activity against Hepatitis B virus infected in human HepG2.2.15 cells assessed as inhibition of extracellular HBV DNA replication at 10 uM measured on day 3 by FQ-PCR analysis relative to control; assay type: functional; conditions: HepG2.2.15, 72 h; outline: as §3
[16] = test system: Hepatitis B virus; assay: Antiviral activity against Hepatitis B virus infected in human HepG2.2.15 cells assessed as inhibition of extracellular HBV DNA replication at 40 uM measured on day 3 by FQ-PCR analysis relative to control; assay type: functional; conditions: HepG2.2.15, 72 h; outline: as §3
[17] = test system: Hepatitis B virus; assay: (§10) Antiviral activity against Hepatitis B virus infected in human HepG2.2.15 cells assessed as inhibition of extracellular HBV DNA replication at 20 uM supplemented with fresh medium containing compound every 3 days for 6 days measured post-last dose by FQ-PCR analysis relative to control; assay type: functional; outline: as §3
[18] = test system: Hepatitis B virus; assay: (§11) Antiviral activity against Hepatitis B virus infected in human HepG2.2.15 cells assessed as inhibition of extracellular HBV DNA replication at 10 uM supplemented with fresh medium containing compound every 3 days for 6 days measured post-last dose by FQ-PCR analysis relative to control; assay type: functional; outline: as §3
[19] = test system: Hepatitis B virus; assay: (§12) Antiviral activity against Hepatitis B virus infected in human HepG2.2.15 cells assessed as inhibition of extracellular HBV DNA replication at 40 uM supplemented with fresh medium containing compound every 3 days for 6 days measured post-last dose by FQ-PCR analysis relative to control; assay type: functional; outline: as §3
[20] = test system: Hepatitis B virus; assay: (§13) Antiviral activity against Hepatitis B virus infected in human HepG2.2.15 cells assessed as inhibition of extracellular HBV DNA replication at 20 uM supplemented with fresh medium containing compound every 3 days for 9 days measured post-last dose by FQ-PCR analysis relative to control; assay type: functional; outline: as §3
[21] = test system: Hepatitis B virus; assay: (§14) Antiviral activity against Hepatitis B virus infected in human HepG2.2.15 cells assessed as inhibition of extracellular HBV DNA replication at 10 uM supplemented with fresh medium containing compound every 3 days for 9 days measured post-last dose by FQ-PCR analysis relative to control; assay type: functional; outline: as §3
[22] = test system: Hepatitis B virus; assay: (§15) Antiviral activity against Hepatitis B virus infected in human HepG2.2.15 cells assessed as inhibition of extracellular HBV DNA replication at 40 uM supplemented with fresh medium containing compound every 3 days for 9 days measured post-last dose by FQ-PCR analysis relative to control; assay type: functional; outline: as §3
[23] = test system: Hepatitis B virus; assay: Antiviral activity against lamivudine-resistant Hepatitis B virus harboring L180M/M204V mutant infected in human HepG2.2.15 cells assessed as inhibition of intracellular HBV DNA replication at 20 uM measured on day 3 by FQ-PCR analysis relative to control; assay type: functional; conditions: HepG2.2.15, 72 h
Outline: (§16)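 Lamivudine-resistant cell line transfected with the L180M/M204V mutant, exposed to 10, 20 or 40 µM for 3, 6 or 9 days. Intracellular and extracellular HBV DNA levels measured.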

[24] = test system: Hepatitis B virus; assay: Antiviral activity against lamivudine-resistant Hepatitis B virus harboring L180M/M204V mutant infected in human HepG2.2.15 cells assessed as inhibition of intracellular HBV DNA replication at 10 uM measured on day 3 by FQ-PCR analysis relative to control; assay type: functional; conditions: HepG2.2.15, 72 h; outline: as §16
[25] = test system: Hepatitis B virus; assay: Antiviral activity against lamivudine-resistant Hepatitis B virus harboring L180M/M204V mutant infected in human HepG2.2.15 cells assessed as inhibition of intracellular HBV DNA replication at 40 uM measured on day 3 by FQ-PCR analysis relative to control; assay type: functional; conditions: HepG2.2.15, 72 h; outline: as §16
[26] = test system: Hepatitis B virus; assay: as §4, with “against lamivudine-resistant” for “against”, “virus harboring L180M/M204V mutant” for “virus”; assay type: functional; outline: as §16
[27] = test system: Hepatitis B virus; assay: as §5, with “against lamivudine-resistant” for “against”, “virus harboring L180M/M204V mutant” for “virus”; assay type: functional; outline: as §16
[28] = test system: Hepatitis B virus; assay: as §6, with “against lamivudine-resistant” for “against”, “virus harboring L180M/M204V mutant” for “virus”; assay type: functional; outline: as §16
[29] = test system: Hepatitis B virus; assay: as §7, with “against lamivudine-resistant” for “against”, “virus harboring L180M/M204V mutant” for “virus”; assay type: functional; outline: as §16
[30] = test system: Hepatitis B virus; assay: as §8, with “against lamivudine-resistant” for “against”, “virus harboring L180M/M204V mutant” for “virus”; assay type: functional; outline: as §16
[31] = test system: Hepatitis B virus; assay: as §9, with “against lamivudine-resistant” for “against”, “virus harboring L180M/M204V mutant” for “virus”; assay type: functional; outline: as §16
[32] = test system: Hepatitis B virus; assay: Antiviral activity against lamivudine-resistant Hepatitis B virus harboring L180M/M204V mutant infected in human HepG2.2.15 cells assessed as inhibition of extracellular HBV DNA replication at 20 uM measured on day 3 by FQ-PCR analysis relative to control; assay type: functional; conditions: HepG2.2.15, 72 h; outline: as §16
[33] = test system: Hepatitis B virus; assay: Antiviral activity against lamivudine-resistant Hepatitis B virus harboring L180M/M204V mutant infected in human HepG2.2.15 cells assessed as inhibition of extracellular HBV DNA replication at 10 uM measured on day 3 by FQ-PCR analysis relative to control; assay type: functional; conditions: HepG2.2.15, 72 h; outline: as §16
[34] = test system: Hepatitis B virus; assay: Antiviral activity against lamivudine-resistant Hepatitis B virus harboring L180M/M204V mutant infected in human HepG2.2.15 cells assessed as inhibition of extracellular HBV DNA replication at 40 uM measured on day 3 by FQ-PCR analysis relative to control; assay type: functional; conditions: HepG2.2.15, 72 h; outline: as §16
[35] = test system: Hepatitis B virus; assay: as §10, with “against lamivudine-resistant” for “against”, “virus harboring L180M/M204V mutant” for “virus”; assay type: functional; outline: as §16
[36] = test system: Hepatitis B virus; assay: as §11, with “against lamivudine-resistant” for “against”, “virus harboring L180M/M204V mutant” for “virus”; assay type: functional; outline: as §16
[37] = test system: Hepatitis B virus; assay: as §12, with “against lamivudine-resistant” for “against”, “virus harboring L180M/M204V mutant” for “virus”; assay type: functional; outline: as §16
[38] = test system: Hepatitis B virus; assay: as §13, with “against lamivudine-resistant” for “against”, “virus harboring L180M/M204V mutant” for “virus”; assay type: functional; outline: as §16
[39] = test system: Hepatitis B virus; assay: as §14, with “against lamivudine-resistant” for “against”, “virus harboring L180M/M204V mutant” for “virus”; assay type: functional; outline: as §16
[40] = test system: Hepatitis B virus; assay: as §15, with “against lamivudine-resistant” for “against”, “virus harboring L180M/M204V mutant” for “virus”; assay type: functional; outline: as §16
[41] = test system: HepG2 cells (Homo sapiens); assay: Cytotoxicity against human HepG2 cells at 40 uM supplemented with fresh medium containing compound every 3 days for 9 days measured post-last dose
[42] = test system: HepG2 cells (Homo sapiens); assay: as above; remark: listed apart in the source

## C[C@@]1(F)[C@H](O)[C@@H](CO)O[C@H]1n1nnc2c(Nc3ccc(Cl)cc3F)ncnc21
[1]
  CC50 at 216 h: 245 µM
[2]
  CC50 at 72 h: 409 µM
[3]
  inhibition (INH): 31.6%
[4]
  inhibition (INH): 39.7%
[5]
  inhibition at 20 µM: 28.1%
[6]
  inhibition at 10 µM: 14%
[7]
  inhibition at 40 µM: 36.8%
[8]
  inhibition (INH): 47%
[9]
  inhibition (INH): 31.8%
[10]
  inhibition (INH): 65.2%
[11]
  inhibition (INH): 67.4%
[12]
  inhibition (INH): 44.2%
[13]
  inhibition (INH): 80.2%
[14]
  inhibition at 20 µM: 24.5%
[15]
  inhibition at 10 µM: 18.4%
[16]
  inhibition at 40 µM: 34.7%
[17]
  inhibition (INH): 42.6%
[18]
  inhibition (INH): 31.1%
[19]
  inhibition (INH): 68.9%
[20]
  inhibition (INH): 65%
[21]
  inhibition (INH): 36.9%
[22]
  inhibition (INH): 82.5%
[23]
  inhibition at 20 µM: 17.5%
[24]
  inhibition at 10 µM: 5%
[25]
  inhibition at 40 µM: 31.3%
[26]
  inhibition (INH): 41.6%
[27]
  inhibition (INH): 22.8%
[28]
  inhibition (INH): 66.3%
[29]
  inhibition (INH): 65.2%
[30]
  inhibition (INH): 36.6%
[31]
  inhibition (INH): 76.4%
[32]
  inhibition at 20 µM: 35.6%
[33]
  inhibition at 10 µM: 11%
[34]
  inhibition at 40 µM: 45.2%
[35]
  inhibition (INH): 49.5%
[36]
  inhibition (INH): 27.4%
[37]
  inhibition (INH): 61.1%
[38]
  inhibition (INH): 61.4%
[39]
  inhibition (INH): 32.1%
[40]
  inhibition (INH): 83.6%
[41]
  inhibition (INH): 7.7%
[42]
  inhibition (INH): 7.7%

## C[C@@]1(F)[C@H](O)[C@@H](CO)O[C@H]1n1nnc2c(NC3CC3)ncnc21
[1]
  CC50 at 216 h: > 600 µM
[3]
  inhibition (INH): 16.7%
[4]
  inhibition (INH): 11.4%
